Converted amounts (≈) assume the structure as drawn.
tested on: Candida albicans; assay: Antifungal activity against Candida albicans ATCC 10261 at 35 degC after 48 hrs by broth microdilution test; type: functional; details: Candida albicans, ATCC 10261, 48 h; read-out: MIC
Method in brief: (§1)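 Broth microdilution per NCCLS M27-A2. Stocks in 100% DMSO, diluted in RPMI 1640 with 0.165 M MOPS at pH 7.0; final range 0.25–128 µg/mL. Inoculum 1000–5000 cells/mL from SDA subcultures. […] C. parapsilosis ATCC22019 served as QC strain.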

Row | SMILES | MIC [µg/mL]
1 | Fc1ccc(C(CCn2ccnc2)Oc2ccc(Cl)cc2Cl)cc1 (stereo not given) | 2.9 (≈ 7.94 µM)
2 | Cc1ccc(OC(CCn2ccnc2)c2ccc(C)cc2)cc1 (stereo not given) | 4 (≈ 13.1 µM)
3 | Cc1ccc(OC(CCCn2ccnc2)c2ccc(Cl)cc2)cc1 (stereo not given) | 2.1 (≈ 6.16 µM)
4 | Clc1ccc(C(CCn2ccnc2)Oc2c(Cl)cccc2Cl)cc1 (stereo not given) | 5 (≈ 13.1 µM)

same assay, conditions: Candida albicans, ATCC 10261, 48 h; read-out: MIC50

Row | SMILES | MIC50 [µg/mL]
5 | Fc1ccc(C(CCn2ccnc2)Oc2ccc(Cl)cc2Cl)cc1 (stereo not given) | 4 (≈ 11 µM)
6 | Cc1ccc(OC(CCn2ccnc2)c2ccc(C)cc2)cc1 (stereo not given) | 4 (≈ 13.1 µM)
7 | Cc1ccc(OC(CCCn2ccnc2)c2ccc(Cl)cc2)cc1 (stereo not given) | 2 (≈ 5.87 µM)
8 | Clc1ccc(C(CCn2ccnc2)Oc2c(Cl)cccc2Cl)cc1 (stereo not given) | 2 (≈ 5.24 µM)

same assay, conditions: Candida albicans, ATCC 10261, 48 h; read-out: MIC90

Row | SMILES | MIC90 [µg/mL]
9 | Fc1ccc(C(CCn2ccnc2)Oc2ccc(Cl)cc2Cl)cc1 (stereo not given) | 4 (≈ 11 µM)
10 | Cc1ccc(OC(CCn2ccnc2)c2ccc(C)cc2)cc1 (stereo not given) | 4 (≈ 13.1 µM)
11 | Cc1ccc(OC(CCCn2ccnc2)c2ccc(Cl)cc2)cc1 (stereo not given) | 4 (≈ 11.7 µM)
12 | Clc1ccc(C(CCn2ccnc2)Oc2c(Cl)cccc2Cl)cc1 (stereo not given) | 8 (≈ 21 µM)

tested on: not listed separately; assay: Cytotoxicity against human U937 cells assessed as reduction of cell viability after 24 hrs by MTT assay; type: cell-based, U-937; details: not given
Method in brief: (§2)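 U937 and K562 cells, from ATCC, plated at 5 × 10^4/mL in phenol-red-free RPMI-1640 with 20% FBS and penicillin/streptomycin. Compounds added 2 h later at 25–100 µg/mL, then 24 h at 37 °C. MTT at 1 mg/mL for 3 h, formazan dissolved in isopropanol with 0.1 N HCl, absorbance read at 570 nm. CC50 is the concentration reducing viability by 50% versus the drug-free control.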

Row | SMILES | CC50 at 24 h [µM]
13 | Fc1ccc(C(CCn2ccnc2)Oc2ccc(Cl)cc2Cl)cc1 (stereo not given) | 120
14 | Cc1ccc(OC(CCn2ccnc2)c2ccc(C)cc2)cc1 (stereo not given) | 263
15 | Cc1ccc(OC(CCCn2ccnc2)c2ccc(Cl)cc2)cc1 (stereo not given) | 350
16 | Clc1ccc(C(CCn2ccnc2)Oc2c(Cl)cccc2Cl)cc1 (stereo not given) | 271

tested on: Candida parapsilosis; assay: Antifungal activity against Candida parapsilosis ATCC 22019 at 35 degC after 48 hrs by broth microdilution test; type: functional; details: Lodderomyces parapsilosis, ATCC 22019, 48 h; read-out: MFC; method in brief: as §1

Row | SMILES | MFC [µg/mL]
17 | Fc1ccc(C(CCn2ccnc2)Oc2ccc(Cl)cc2Cl)cc1 (stereo not given) | 4 (≈ 11 µM)
18 | Cc1ccc(OC(CCn2ccnc2)c2ccc(C)cc2)cc1 (stereo not given) | 8 (≈ 26.1 µM)
19 | Cc1ccc(OC(CCCn2ccnc2)c2ccc(Cl)cc2)cc1 (stereo not given) | 0.25 (≈ 0.733 µM)
20 | Clc1ccc(C(CCn2ccnc2)Oc2c(Cl)cccc2Cl)cc1 (stereo not given) | 4 (≈ 10.5 µM)

same assay, conditions: Lodderomyces parapsilosis, ATCC 22019, 48 h; read-out: MIC

Row | SMILES | MIC [µg/mL]
21 | Fc1ccc(C(CCn2ccnc2)Oc2ccc(Cl)cc2Cl)cc1 (stereo not given) | 0.5 (≈ 1.37 µM)
22 | Cc1ccc(OC(CCn2ccnc2)c2ccc(C)cc2)cc1 (stereo not given) | 2 (≈ 6.53 µM)
23 | Cc1ccc(OC(CCCn2ccnc2)c2ccc(Cl)cc2)cc1 (stereo not given) | 0.03 (≈ 0.088 µM)
24 | Clc1ccc(C(CCn2ccnc2)Oc2c(Cl)cccc2Cl)cc1 (stereo not given) | 1 (≈ 2.62 µM)

tested on: not listed separately; assay: Cytotoxicity against human K562 cells after assessed as reduction of cell viability 24 hrs by MTT assay; type: cell-based; details: not given; method in brief: as §2

Row | SMILES | CC50 at 24 h [µM]
25 | Fc1ccc(C(CCn2ccnc2)Oc2ccc(Cl)cc2Cl)cc1 (stereo not given) | 74.2
26 | Cc1ccc(OC(CCn2ccnc2)c2ccc(C)cc2)cc1 (stereo not given) | 191
27 | Cc1ccc(OC(CCCn2ccnc2)c2ccc(Cl)cc2)cc1 (stereo not given) | 259
28 | Clc1ccc(C(CCn2ccnc2)Oc2c(Cl)cccc2Cl)cc1 (stereo not given) | 135

tested on: Arthrodermataceae; assay: Antifungal activity against dermatophytes at 28 degC after 48 to 96 hrs by broth microdilution test; details: not given

Row | SMILES | MFC50 [µg/mL]
29 | Fc1ccc(C(CCn2ccnc2)Oc2ccc(Cl)cc2Cl)cc1 (stereo not given) | 32 (≈ 87.6 µM)
30 | Cc1ccc(OC(CCn2ccnc2)c2ccc(C)cc2)cc1 (stereo not given) | 32 (≈ 104 µM)

tested on: Arthrodermataceae; assay: Antifungal activity against dermatophytes at 28 degC after 5 days by broth microdilution test; details: not given

Row | SMILES | MFC90 [µg/mL]
31 | Fc1ccc(C(CCn2ccnc2)Oc2ccc(Cl)cc2Cl)cc1 (stereo not given) | 64 (≈ 175 µM)
32 | Cc1ccc(OC(CCn2ccnc2)c2ccc(C)cc2)cc1 (stereo not given) | 32 (≈ 104 µM)

same assay, conditions: Arthrodermataceae

Row | SMILES | MFC [µg/mL]
33 | Fc1ccc(C(CCn2ccnc2)Oc2ccc(Cl)cc2Cl)cc1 (stereo not given) | 41 (≈ 112 µM)
34 | Cc1ccc(OC(CCn2ccnc2)c2ccc(C)cc2)cc1 (stereo not given) | 30.4 (≈ 99.2 µM)

tested on: Candida albicans; assay: Antifungal activity against fluconazole-sensitive Candida albicans Fe40 at 35 degC after 48 hrs by broth microdilution test; type: functional; details: not given; method in brief: as §1

Row | SMILES | MIC [µg/mL]
35 | Fc1ccc(C(CCn2ccnc2)Oc2ccc(Cl)cc2Cl)cc1 (stereo not given) | 2 (≈ 5.48 µM)
36 | Cc1ccc(OC(CCn2ccnc2)c2ccc(C)cc2)cc1 (stereo not given) | 4 (≈ 13.1 µM)
37 | Clc1ccc(C(CCn2ccnc2)Oc2c(Cl)cccc2Cl)cc1 (stereo not given) | 2 (≈ 5.24 µM)

tested on: not listed separately; assay: Therapeutic index, ratio of CC50 for human U937 cells to MIC90 for Candida albicans ATCC 10261; type: cell-based, U-937; details: not given
Method in brief: (§3)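 Therapeutic index calculated as CC50 in the given cell line divided by MIC90.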

Row | SMILES | selectivity ratio
38 | Cc1ccc(OC(CCCn2ccnc2)c2ccc(Cl)cc2)cc1 (stereo not given) | 87.5

tested on: Candida albicans; assay: Antifungal activity against Candida albicans ATCC 10261 at 35 degC after 48 to 96 hrs by broth microdilution test; type: functional; details: not given
Method in brief: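 Minimal fungicidal concentration for Candida. […] MFC is the lowest concentration allowing fewer than two colonies (99% killing).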

Row | SMILES | MFC50 [µg/mL] | MFC90 [µg/mL]
39 | Fc1ccc(C(CCn2ccnc2)Oc2ccc(Cl)cc2Cl)cc1 (stereo not given) | 8 (≈ 21.9 µM) | 8 (≈ 21.9 µM)
40 | Cc1ccc(OC(CCn2ccnc2)c2ccc(C)cc2)cc1 (stereo not given) | 16 (≈ 52.2 µM) | 32 (≈ 104 µM)
41 | Cc1ccc(OC(CCCn2ccnc2)c2ccc(Cl)cc2)cc1 (stereo not given) | 4 (≈ 11.7 µM) | 8 (≈ 23.5 µM)
42 | Clc1ccc(C(CCn2ccnc2)Oc2c(Cl)cccc2Cl)cc1 (stereo not given) | 8 (≈ 21 µM) | 16 (≈ 41.9 µM)

same assay, conditions: Candida albicans, ATCC 10261; read-out: MFC

Row | SMILES | MFC [µg/mL]
43 | Fc1ccc(C(CCn2ccnc2)Oc2ccc(Cl)cc2Cl)cc1 (stereo not given) | 6.9 (≈ 18.9 µM)
44 | Cc1ccc(OC(CCn2ccnc2)c2ccc(C)cc2)cc1 (stereo not given) | 20.5 (≈ 66.9 µM)
45 | Cc1ccc(OC(CCCn2ccnc2)c2ccc(Cl)cc2)cc1 (stereo not given) | 5.6 (≈ 16.4 µM)
46 | Clc1ccc(C(CCn2ccnc2)Oc2c(Cl)cccc2Cl)cc1 (stereo not given) | 14.7 (≈ 38.5 µM)

tested on: not listed separately; assay: Therapeutic index, ratio of CC50 for human K562 cells to MIC90 for Candida albicans ATCC 10261; type: cell-based; details: not given; method in brief: as §3

Row | SMILES | selectivity ratio
47 | Cc1ccc(OC(CCCn2ccnc2)c2ccc(Cl)cc2)cc1 (stereo not given) | 64.8

tested on: Arthrodermataceae; assay: Antifungal activity against dermatophytes at 28 degC after 7 days by broth microdilution test; type: functional; details: 168 h
Method in brief: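 Ten clinical isolates (two M. canis, five M. gypseum, three T. mentagrophytes) tested by NCCLS M38-A broth microdilution in MOPS-buffered RPMI 1640, pH 7.0, over 0.25–128 µg/mL. Conidial/hyphal suspension from PDA slants (28 °C, 7 days) adjusted to 65–70% transmittance at OD530, then diluted 1:50.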

Row | SMILES | MIC [µg/mL] | MIC50 [µg/mL] | MIC90 [µg/mL]
48 | Fc1ccc(C(CCn2ccnc2)Oc2ccc(Cl)cc2Cl)cc1 (stereo not given) | 13.5 (≈ 37 µM) | 16 (≈ 43.8 µM) | 16 (≈ 43.8 µM)
49 | Cc1ccc(OC(CCn2ccnc2)c2ccc(C)cc2)cc1 (stereo not given) | 8 (≈ 26.1 µM) | 8 (≈ 26.1 µM) | 8 (≈ 26.1 µM)

tested on: Candida albicans; assay: Antifungal activity against fluconazole-resistant Candida albicans isolated from oropharyngeal or vaginal disease patient after 48 hrs by broth microdilution test; type: functional; details: not given

Row | SMILES | MIC [µg/mL]
50 | Fc1ccc(C(CCn2ccnc2)Oc2ccc(Cl)cc2Cl)cc1 (stereo not given) | 5.6 (≈ 15.3 µM)
51 | Cc1ccc(OC(CCn2ccnc2)c2ccc(C)cc2)cc1 (stereo not given) | 4.8 (≈ 15.7 µM)
52 | Clc1ccc(C(CCn2ccnc2)Oc2c(Cl)cccc2Cl)cc1 (stereo not given) | 6.8 (≈ 17.8 µM)

Reference: ChEMBL document CHEMBL1157464, “1-[(3-Aryloxy-3-aryl)propyl]-1H-imidazoles, new imidazoles with potent activity against Candida albicans and dermatophytes. Synthesis, structure-activity relationship, and molecular modeling studies” (J Med Chem, 2008)
